Test results as given in ChEMBL document CHEMBL1133361, “Synthesis and biological activity of peptidyl aldehyde urokinase inhibitors” (Bioorg Med Chem Lett, 2000).

Legend:
[1] = Total concentration in rat plasma after administration of 50 mg/kg dose through subcutaneous route; details: sc
[2] = Maximum concentration in rat plasma after administration of 50 mg/kg dose through subcutaneous route; assay type: ADME, organism-based; design: dose 50 mg/kg, route subcutaneous; details: sc
Procedure, shortened: (§1)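 Rats (n=3) received 50 mg/kg subcutaneously. Plasma was sampled over 24 h after dosing the parent aldehyde, or over 30 h after dosing its carbonate prodrug, with parent and prodrug measured. Levels were quantified by solid-phase extraction and HPLC mass spectrometry, and half-life and Cmax were taken from the concentration-time profile.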

[3] = Apparent terminal elimination half-life in dog after administration of 20 mg/kg dose through peroral route; assay type: ADME, organism-based, Canis lupus familiaris; design: dose 20 mg/kg, route oral; details: in vivo, po
Procedure, shortened: (§2)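 Conscious dogs (n=3) were given a single 20 mg/kg oral dose. Plasma drug levels were quantified by solid-phase extraction followed by HPLC mass spectrometry, and elimination half-life, Cmax and AUC were derived from the plasma concentration-time profile.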

[4] = Apparent terminal elimination half-life in rat plasma after administration of 50 mg/kg dose through subcutaneous route; details: sc
[5] = Maximum concentration in rat plasma after administration of 50 mg/kg dose through subcutaneous route; details: sc
[6] = Area under curve in dog after administration of 20 mg/kg dose through peroral route; assay type: ADME, organism-based, Canis lupus familiaris; design: dose 20 mg/kg, route oral; details: in vivo, po
Procedure, shortened: as §2

[7] = Apparent terminal elimination half-life in rat plasma after administration of 50 mg/kg dose through subcutaneous route; assay type: ADME, organism-based; design: dose 50 mg/kg, route subcutaneous; details: sc
Procedure, shortened: as §1

[8] = Maximum concentration in dog after administration of 20 mg/kg dose through peroral route; assay type: ADME, organism-based, Canis lupus familiaris; design: dose 20 mg/kg, route oral; details: in vivo, po
Procedure, shortened: as §2

[9] = target: Tissue-type plasminogen activator (Homo sapiens, UniProt P00750); assay: The compound was tested in vitro for its inhibitory activity against human t-PA enzyme, activity expressed as IC50
Procedure, shortened: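 Human t-PA (1 nM final) was tested for cleavage of chromogenic substrate Pefachrome t-PA. IC50 was taken as the inhibitor concentration giving 50% inhibition of substrate cleavage.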

[10] = Area under curve in rat plasma after administration of 50 mg/kg dose through subcutaneous route; details: sc
[11] = target: Urokinase-type plasminogen activator (Homo sapiens, UniProt P00749); assay: The compound was tested in vitro for its inhibitory activity against human urokinase enzyme, activity expressed as IC50
[12] = target: Plasminogen (Homo sapiens, UniProt P00747); assay: The compound was tested in vitro for its inhibitory activity against human Plasmin enzyme, activity expressed as IC50
[13] = Apparent terminal elimination half-life in rat plasma after administration of 50 mg/kg dose through subcutaneous route; details: sc; remark: listed apart in the source

Sequence of Tissue-type plasminogen activator (P00750 whole entry): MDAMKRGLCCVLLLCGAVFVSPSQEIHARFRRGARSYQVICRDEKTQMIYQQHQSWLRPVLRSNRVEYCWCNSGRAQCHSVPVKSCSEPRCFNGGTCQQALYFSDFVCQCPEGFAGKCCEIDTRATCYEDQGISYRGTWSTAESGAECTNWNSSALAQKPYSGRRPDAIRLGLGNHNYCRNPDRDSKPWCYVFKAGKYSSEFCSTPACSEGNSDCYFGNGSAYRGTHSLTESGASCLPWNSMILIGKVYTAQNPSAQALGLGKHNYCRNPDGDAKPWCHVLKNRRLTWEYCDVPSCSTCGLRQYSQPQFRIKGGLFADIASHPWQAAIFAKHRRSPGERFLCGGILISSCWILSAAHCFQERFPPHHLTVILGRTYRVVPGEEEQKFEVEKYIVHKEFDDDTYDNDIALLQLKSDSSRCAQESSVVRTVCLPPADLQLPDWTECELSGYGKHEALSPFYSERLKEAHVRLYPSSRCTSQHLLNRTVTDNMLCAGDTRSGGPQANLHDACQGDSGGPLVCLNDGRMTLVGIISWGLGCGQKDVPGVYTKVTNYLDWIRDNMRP
Sequence of Plasminogen (P00747 97-580 limits assumed): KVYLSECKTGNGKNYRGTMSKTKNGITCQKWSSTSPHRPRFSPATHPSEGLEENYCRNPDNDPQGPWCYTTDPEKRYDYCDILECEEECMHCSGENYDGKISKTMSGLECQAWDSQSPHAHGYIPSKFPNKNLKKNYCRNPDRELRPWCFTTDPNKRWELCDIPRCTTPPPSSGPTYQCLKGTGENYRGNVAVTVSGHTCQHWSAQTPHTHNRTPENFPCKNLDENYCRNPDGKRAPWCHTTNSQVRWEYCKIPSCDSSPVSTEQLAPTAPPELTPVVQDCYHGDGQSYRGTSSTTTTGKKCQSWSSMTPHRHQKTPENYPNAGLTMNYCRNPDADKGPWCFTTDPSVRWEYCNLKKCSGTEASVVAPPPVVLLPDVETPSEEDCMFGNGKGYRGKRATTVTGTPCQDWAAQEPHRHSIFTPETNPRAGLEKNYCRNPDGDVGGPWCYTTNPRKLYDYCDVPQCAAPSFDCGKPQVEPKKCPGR
Sequence of Plasminogen (P00747 581-810 limits assumed): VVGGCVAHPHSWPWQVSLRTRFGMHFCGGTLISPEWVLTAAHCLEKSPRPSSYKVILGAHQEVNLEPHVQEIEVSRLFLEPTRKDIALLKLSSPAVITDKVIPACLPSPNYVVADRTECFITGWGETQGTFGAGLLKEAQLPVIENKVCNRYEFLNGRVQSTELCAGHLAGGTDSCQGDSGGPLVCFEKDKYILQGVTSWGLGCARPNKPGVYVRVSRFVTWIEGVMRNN

IC50 [9] | IC50 [12] | Structure (SMILES) | IC50 [11] | other results
> 2500 nM | 904 nM | C[C@H](NC(=O)[C@@H](CO)NC(=O)OCc1ccccc1)C(=O)N[C@H]1CCCN(C(=N)N)C1O (some centres not stated) | – | –
> 2500 nM | > 2500 nM | C[C@H](NC(=O)[C@@](C)(CO)NC(=O)OCc1ccccc1)C(=O)N[C@H]1CCCN(C(=N)N)C1O (some centres not stated) | > 2500 nM | –
> 2500 nM | 482 nM | N=C(N)N1CCC[C@H](NC(=O)C2CCN2C(=O)[C@@H](CO)NC(=O)OCc2ccccc2)C1O (some centres not stated) | 11 nM | –
> 2500 nM | 1170 nM | C[C@H](NC(=O)[C@@H](CO)NS(=O)(=O)c1ccccc1)C(=O)N[C@H]1CCCN(C(=N)N)C1O (some centres not stated) | – | –
> 2500 nM | 125 nM | N=C(N)N1CCCC(NC(=O)[C@H]2CCCN2C(=O)C(CO)NC(=O)OCc2ccccc2)C1O (some centres not stated) | – | –
> 2500 nM | 699 nM | CC(O)[C@@H](NC(=O)OCc1ccccc1)C(=O)N[C@@H](C)C(=O)N[C@H]1CCCN(C(=N)N)C1O (some centres not stated) | 261 nM | –

Second part, the compound before the results:

Structure (SMILES) | IC50 [9] | IC50 [12] | IC50 [11] | other results
CC(C)COC(=O)N[C@H](CO)C(=O)N[C@@H](C)C(=O)N[C@H]1CCCN(C(=N)N)C1O.O=C(O)C(F)(F)F (some centres not stated) | > 2500 nM | 1460 nM | 23.1 nM | Tmax [1]: 2.33 h; Cmax [2]: 4700 ng/mL; half-life [3]: 0.85 h; half-life [4]: 5 h; Cmax [5]: 4700 ng/mL; AUC [6]: 38900 ng·h/mL; half-life [7]: 5 h; Cmax [8]: 22900 ng/mL; AUC [10]: 44500 ng·h/mL
C[C@H](NC(=O)[C@@H](CO)NS(=O)(=O)Cc1ccccc1)C(=O)N[C@H]1CCCN(C(=N)N)C1O (some centres not stated) | > 2500 nM | 275 nM | 5.1 nM | –
C[C@@H](NC(=O)[C@@H](CO)NC(=O)OCc1ccccc1)C(=O)N[C@H]1CCCN(C(=N)N)C1O (some centres not stated) | > 2500 nM | > 2500 nM | > 2500 nM | –
CC(C)COC(=O)N[C@H](COC(=O)O)C(=O)N[C@@H](C)C(=O)N[C@H]1CCCN(C(=N)N)C1O.O=C(O)C(F)(F)F (some centres not stated) | – | – | – | half-life [13]: 10.7 h; Tmax [1]: 2.67 h; Cmax [5]: 2300 ng/mL; AUC [10]: 38600 ng·h/mL
C[C@H](NC(=O)[C@@H](CO)NS(=O)(=O)CCc1ccccc1)C(=O)N[C@H]1CCCN(C(=N)N)C1O (some centres not stated) | > 2500 nM | 367 nM | 3.1 nM | –
N=C(N)N1CCC[C@@H](NC(=O)[C@H]2CCCCN2C(=O)[C@@H](CO)NC(=O)OCc2ccccc2)C1O (some centres not stated) | > 2500 nM | – | 101 nM | –
